GSK3B inh: human GSK3beta kinase inhibitors, primary screen, biochemical, cell-free homogeneous, HTS | activity score (negative = inhibition), % at 10 µM | 300,000 compounds, 0.038% hits | GST-GSK3beta kinase, ADP-Glo luminescence, 60 min; stronger effect = lower value | AID 2097, 2009 | Glycogen synthase kinase-3 beta (Homo sapiens), P49841;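 active = more than half of replicate wells score below -50%, meaning over 50% inhibition versus plate controls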;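 also: 0% = median DMSO wells and -100% = median GW8510 positive control wells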
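Test system – GST-tagged human GSK3beta kinase, cell-free · Incubation – 60 min enzyme reaction, room temperature · Signal – ADP-Glo luminescence · Also added – peptide substrate and ATP at 25 µM · Controls – DMSO neutral wells and GW8510 at 20 µM as positive · Buffer or medium – Tris/MgCl2 kinase buffer · Measure – Luminescence-derived activity versus plate DMSO and GW8510 wells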
Dyrk1A ADPGlo: rat Dyrk1A kinase inhibitors, primary screen, biochemical, single point, plate reader; Dual specificity tyrosine-phosphorylation-regulated kinase 1A (Rattus norvegicus), Q63470; ADP-Glo luminescence, NFATc1 peptide; inhibition, % at 12.5 µM; 310,000 compounds, 0.43% hits; in the data active = inhibition above about 50%;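 also: plate controls were vehicle with enzyme for no effect and no enzyme for full effect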
GSK3A inh: blockers of GSK3A enzyme activity – biochemical, luminescence, cell-free homogeneous, HTS, primary screen; 320,000 compounds, 0.1% hits; GSK-3 alpha kinase, ADP-Glo luminescence, 60 min; inhibition, % at 10 µM; Glycogen synthase kinase-3 alpha (Homo sapiens), P49840; AID 2650, 2010;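 active = more than half of replicates show inhibition above 20%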;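 also: GST-tagged GSK-3 alpha with peptide substrate and 25 µM ATP; 0% = DMSO neutral wells and 100% = GW8510 positive control wells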
Target sequence (P49840 whole entry, looked up): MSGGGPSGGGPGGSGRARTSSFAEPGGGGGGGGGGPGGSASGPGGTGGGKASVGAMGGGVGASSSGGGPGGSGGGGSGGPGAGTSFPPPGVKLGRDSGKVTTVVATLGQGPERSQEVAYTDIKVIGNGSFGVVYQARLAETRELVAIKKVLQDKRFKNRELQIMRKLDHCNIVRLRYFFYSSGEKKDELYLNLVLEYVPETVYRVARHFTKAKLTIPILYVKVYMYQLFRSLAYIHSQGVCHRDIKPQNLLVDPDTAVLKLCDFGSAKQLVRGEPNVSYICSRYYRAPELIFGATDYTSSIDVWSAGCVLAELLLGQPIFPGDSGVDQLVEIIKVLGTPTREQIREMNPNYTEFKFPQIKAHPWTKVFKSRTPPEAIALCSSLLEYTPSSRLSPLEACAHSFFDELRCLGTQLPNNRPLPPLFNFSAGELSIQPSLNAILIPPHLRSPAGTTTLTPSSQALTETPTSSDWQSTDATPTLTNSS
STK33 inh: inhibitors of purified STK33 kinase, primary screen, biochemical, ADP-Glo luminescence, homogeneous, cell-free | 320,000 compounds, 0.073% hits | MBP phosphorylation | inhibition, % at 10 µM | Serine/threonine-protein kinase 33 (Homo sapiens), Q9BYT3;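 active = inhibition at or above 25%, using the most active replicate where run in duplicate; inactive = inhibition below 25%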
* hit, by the source's call; x = no result shown. This excerpt belongs to a sample that is enriched for hits.

SMILES	GSK3B inh	Dyrk1A ADPGlo	GSK3A inh	STK33 inh
Cc1ccc(OS(=O)(=O)c2ccc(N3C(=O)CCC3=O)cc2)cc1	-0.9	0.3	-0.8	-0.6
NC1=NC(=O)/C(=C/c2cccc(-c3ccc(S(N)(=O)=O)cc3)c2)S1	1.9	10.1	6.5	-0.8
COc1cc(CN2CCC(n3nccc3NC(=O)c3ccc4c(c3)OCO4)CC2)ccc1O	-0.5	-2.5	-0.6	-1.2
Cc1ccc(-c2nn(CCC(=O)O)cc2/C=C\C(=O)c2ccc(Br)cc2)cc1	0.0	x	6.4	35.6*
CCCCn1c(N)c(N(C)C(=O)c2ccc(-n3cccn3)cc2)c(=O)[nH]c1=O	x	x	1.9	-0.3
O=C(COc1ccccc1[N+](=O)[O-])N/N=C/c1ccc(O)cc1	-51.0*	33.3	x	x
COc1ccc(-c2nn(-c3ccccc3)cc2/C=N/O)cc1OC	-55.6*	40.4	73.1*	2.8
O=C(O)c1ccc(N=Nc2c(O)[nH]c3ccccc23)cc1	-1.0	4.8	50.6*	29.1*
Cc1c(C(=O)Nc2ccc(S(=O)(=O)Nc3ncccn3)cc2)oc2ccc(Cl)cc12	-0.7	6.6	-1.7	0.4
CCOc1ccccc1/C=N/NC(=O)c1nnn(-c2nonc2N)c1CN1CCC(C)CC1	2.0	-3.5	43.9	-0.4
Nc1nc(NCC2CCCO2)nc(Nc2ccccc2)c1[N+](=O)[O-] (stereo not drawn)	2.3	-2.6	10.1	0.0
O=C(Nc1cc(C(=O)Nc2ccccc2C(=O)O)cc(C(=O)Nc2ccccc2C(=O)O)c1)c1ccccc1	2.5	7.8	0.8	48.8*
CCn1cc(/C=C/C(=O)c2ccc(O)cc2)c(C)n1	4.1	17.2	1.0	44.0*
CCCCCCC(=O)Nc1nc(C)c(-c2csc(Nc3ccc(Cl)cc3)n2)s1	3.6	56.7*	1.1	-0.8
Nc1nc(NCCCN2CCOCC2)nc(Nc2ccc(Cl)cc2)c1[N+](=O)[O-]	-26.7	x	56.7*	1.0
Nc1nc(NCC2CCCO2)nc(Nc2ccc(Cl)cc2)c1[N+](=O)[O-] (stereo not drawn)	-2.4	-2.7	3.1	3.3
Cn1nc(-c2ccccc2)c2cc(C(=O)O)sc21	1.4	6.7	-4.7	1.9
CN1CCN(c2ccc(NC(=O)c3ccc(-c4cccc([N+](=O)[O-])c4)o3)cc2)CC1	0.8	2.6	4.3	35.8*
Cc1ccnc(NC(=O)CCC(=O)N(CC(=O)NCc2ccccc2)Cc2cccs2)c1	-23.3	0.4	50.9*	-0.2
CCOC(=O)CSc1ccc2nnc(-c3ccncc3)n2n1	0.0	13.8	81.2*	2.2
CCc1cc([N+](=O)[O-])cc(CC)c1N	3.5	70.1*	-0.6	-0.4
O=C1CCCc2c1[nH]c1ccccc21	-1.2	29.3	0.0	1.8
CCOc1ccc(/C=C2\SC(N3CCc4ccccc4C3)=NC2=O)cc1	-1.1	13.0	-1.8	-1.1
Cc1[nH]nc2c1C(c1ccc(N(C)C)cc1)C1=C(CC(C)(C)CC1=O)N2 (stereo not drawn)	-17.6	3.2	12.5	0.4
Cc1[nH]nc2c1C(c1ccc(F)cc1)C1=C(CC(C)(C)CC1=O)N2 (stereo not drawn)	-56.1*	-7.5	20.7	x
SMILES	GSK3B inh	Dyrk1A ADPGlo	GSK3A inh	STK33 inh
Cc1ccc(NC(=O)COC(=O)c2cc(Cl)ccc2Cl)c(Br)c1	-0.1	1.3	9.5	25.5*
Cc1ccc(-n2nnnc2CSc2nnc(-c3ccc(O)cc3)o2)cc1	-0.5	29.5	66.7*	10.8
CC(=O)c1ccc2noc(-c3ccccc3)c2c1	-1.9	12.8	20.5	17.2
O=C(NCCCO)c1cc2c([nH]c3ccccc32)c(-c2ccccc2)n1	2.2	4.2	1.0	28.7*
Cc1ccc(Nc2nc(NCCCN3CCOCC3)nc(N)c2[N+](=O)[O-])cc1	-1.6	42.0	57.5*	0.5
Fc1ccc(-c2csc(-c3cccnc3)n2)cc1F	5.2	4.1	-1.9	-1.4
COc1ccc(C(=O)O/N=C(\N)c2ccccn2)cc1	-39.7	47.1	50.6*	36.7*
Cc1[nH]nc2c1C(c1cccc(O)c1)C1=C(CC(C)(C)CC1=O)N2 (stereo not drawn)	-91.8*	11.5	96.5*	0.3
CCn1c(C)nc2cc(-c3nc4n(n3)Cc3ccccc3-4)ccc21	-20.7	16.7	51.2*	44.8*
O=C(O)c1ccc(OS(=O)(=O)c2ccc(Cl)s2)c(Cl)c1	x	7.7	x	x
CC(=O)N1CCc2c(sc(NC(=O)CN3C(=O)c4ccccc4C3=O)c2C(N)=O)C1	-51.5*	38.7	38.6	1.4
COc1cc(C)c2c(c1C=O)Oc1c(c(C)c(O)c3c1C(O)OC3=O)OC2=O (stereo not drawn)	0.1	6.9	4.8	44.4*
COc1ccc2cc3cc(C(=O)NCCC(C)C)oc3nc2c1	2.2	11.5	-1.6	0.5
COc1cc(NC(=O)c2ccc3c(c2)S(=O)(=O)N=C2CCCCCN23)cc(OC)c1	-3.1	10.9	-2.1	-0.6
COc1cc2ccc(=O)oc2c(O)c1OCC=C(C)C	3.1	-5.4	-2.3	-1.8
COc1ccc(C(CC(=O)O)c2cc(OC)c(OC)c(OC)c2)cc1OC (stereo not drawn)	x	-3.8	x	x
O=C(NCCCO)c1cc2c(cn1)[nH]c1ccccc12	-1.1	3.0	-2.8	0.9
CCN(CC(=O)NCc1ccc(Cl)cc1)C(=O)c1ccc(C#N)cc1	-2.8	x	-1.5	0.9
COc1cc(O)c(CC=C(C)C)c(O)c1C(=O)CCc1ccc(O)cc1	-6.2	8.3	-2.3	-0.4
c1ccc2c(c1)NC(c1ccncc1)n1c-2nc2ccccc21 (stereo not drawn)	-9.2	10.1	-16.4	-1.1
CCCc1cc(=O)[nH]c(SCC(=O)Nc2cccc(S(=O)(=O)N3CCOCC3)c2)n1	x	3.3	0.9	0.1
COc1ccc(C(C(=O)NC2CCCCC2)N(C(=O)c2ccco2)c2ccccc2C(C)=O)cc1 (stereo not drawn)	-1.0	-6.0	4.6	4.5
COc1ccc2c(Cl)c(C(=O)NN)sc2c1	-3.4	26.2	0.5	-0.8
COc1cccc(NC(=O)Cc2nnc(SCC(=O)NC3CCCC3)n2C)c1	2.2	-5.7	5.2	-2.3
CCOC(=O)Cc1nnc(NC(=O)CSc2nc3ccccc3[nH]2)s1	-1.8	-0.6	0.8	0.2
Cc1ccsc1CNCc1cc(Cl)ccc1O	x	12.7	-0.4	-1.5
O=C(COc1cccc2cccnc12)N/N=C/c1ccc(O)cc1	-40.1	27.9	55.8*	4.8
Nc1nc(NCC2CCCO2)nc(NCC2CCCO2)c1[N+](=O)[O-] (stereo not drawn)	0.1	-2.0	52.2*	0.2
O=C(CSc1nnc(NC(=O)c2ccco2)s1)Nc1ccc(F)cc1F	-0.2	-3.5	-3.6	-0.3

Assay outcomes as filed in PubChem BioAssay.
